Measured values reported in ChEMBL document CHEMBL4011643, “Triaryl Benzimidazoles as a New Class of Antibacterial Agents against Resistant Pathogenic Microorganisms” (J Med Chem, 2017).
Converted amounts (≈) assume the structure as drawn.

How the values were obtained:
Enterococcus faecalis [1] = assay: Antibacterial activity against vancomycin-resistant Enterococcus faecalis NCTC 12201 after 20 hrs by broth microdilution method; assay type: functional; details: NCTC 12201, 20 h
How it was run: (§1)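 Broth microdilution in Tryptic Soy Broth; growth read as OD600 after 20 h. MIC taken as the lowest drug concentration giving OD600 below 0.1. Run in triplicate.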

Staphylococcus aureus [2] = assay: Antibacterial activity against methicillin-resistant Staphylococcus aureus EMRSA-15 after 20 hrs by broth microdilution method; assay type: functional; details: EMRSA-15, 20 h; how it was run: as §1
Enterococcus faecalis [3] = assay: Antibacterial activity against vancomycin-sensitive Enterococcus faecalis NCTC 775 after 20 hrs by broth microdilution method; assay type: functional; details: NCTC 775, 20 h
How it was run: (§2)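 Broth microdilution in Tryptic Soy Broth, done in triplicate. Growth was read as OD600 after 20 h. MIC is the lowest drug concentration giving OD600 below 0.1.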

Enterococcus faecium = assay: Antibacterial activity against vancomycin-resistant Enterococcus faecium NCTC 12204 after 20 hrs by broth microdilution method; assay type: functional; details: NCTC 12204, 20 h; how it was run: as §1
[4] = Cytotoxicity against human HeLa cells assessed as cell viability at 25 uM after 24 hrs by MTT assay; assay type: cell-based; details: read-out: Activity
How it was run: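 HeLa cells, 10000 per well, were grown at 37 °C in 5% CO2 and allowed to settle for 24 h. Compound was then added in triplicate for 24 h of continuous exposure. Viability was read by MTT colorimetry, with absorbance at 570 nm.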

Staphylococcus aureus [5] = assay: Antibacterial activity against methicillin-sensitive Staphylococcus aureus ATCC 9144 after 20 hrs by broth microdilution method; assay type: functional; details: ATCC 9144, 20 h; how it was run: as §2
Staphylococcus aureus [6] = assay: Antibacterial activity against methicillin-resistant Staphylococcus aureus MRSA252 after 20 hrs by broth microdilution method; assay type: functional; details: MRSA252, 20 h; how it was run: as §1

With `Cc1nc2cc(C(=O)NCCCN(C)C)ccc2n1-c1ccc(-c2cccc(NC(=O)c3ccc4nc(CCCN(C)C)[nH]c4c3)c2)cn1` the MIC (Enterococcus faecalis [1]) was 32 to 64 µg/mL (≈ 48.6 to 97.3 µM), the MIC (Staphylococcus aureus [2]) was greater than 128 µg/mL and the MIC (Enterococcus faecalis [3]) was greater than 128 µg/mL. For the same molecule, the MIC (Enterococcus faecium) was 64 µg/mL (≈ 97.3 µM), the viability at 24 h, 25 µM [4] was 39% and the MIC (Staphylococcus aureus [5]) was greater than 128 µg/mL. It also gave an MIC (Staphylococcus aureus [6]) greater than 128 µg/mL.
Molecule `Cc1nc2ccc(-c3cccc(-c4ccc(-n5c(C)nc6cc(C(=O)NCCCN(C)C)ccc65)nc4)c3)cc2[nH]1` has an MIC (Enterococcus faecalis [1]) of 64 µg/mL (≈ 118 µM), an MIC (Staphylococcus aureus [2]) greater than 128 µg/mL and an MIC (Enterococcus faecalis [3]) of 64 µg/mL (≈ 118 µM). The MIC (Enterococcus faecium) was 64 µg/mL (≈ 118 µM), the viability at 24 h, 25 µM [4] was 62% and the MIC (Staphylococcus aureus [5]) was greater than 128 µg/mL. For the same molecule, the MIC (Staphylococcus aureus [6]) was greater than 128 µg/mL.
